Screening data (PubChem)
Hits are enriched below; roughly 5% of the tested compounds scored in any of these assays.
XBP1 UPR activ – adaptive UPR (XBP1) activation; activation, % at 20 µM; AID 463104; hit rate 0.33% among 330,000; CHO-XBP1 luciferase reporter, IRE1-XBP1 UPR activation, luminescence; percent of tunicamycin response, DMSO as zero;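 active = versus positive control, 20 µM dose yields 30% or more activation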
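assay system = CHO-XBP1 luciferase reporter cells | amount = 1000 cells/well | buffer or medium = F12 plus 10% FBS | compound dosing = single point, 20 µM final compound, 1% DMSO | incubation = 16-18 h cell attachment at 37 °C, then 6 h compound exposure | detection = Steady-Glo luminescence read | controls = tunicamycin 10 µg/mL and vehicle-only wells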
T cruzi repl – blocks replication of Trypanosoma cruzi; T. cruzi beta-gal in NIH3T3, luminescence, 90 h; inhibition, % (concentration not given with the values); AID 1885; hit rate 1.4% among 300,000;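 active = mean inhibition across valid replicates above about 55%, limit read from the data; inconclusive = mean below that limit but half or more replicates reach it; inactive = mean below it, under half of replicates reach it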;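 also: signal also drops with host cell toxicity which is not excluded here; higher percent means less beta-gal luminescence so fewer parasites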
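System – NIH/3T3 host cells with β-galactosidase reporter T. cruzi · Doses – single 50 nL compound addition per well in DMSO · Reagent – 5000 T. cruzi trypomastigotes/well · Medium – Low-serum DMEM with 2% FBS · Timing – ≥90 h infection period, 3 h prior cell attachment · Evaluation – parasite load inhibition, % · Technique – GalScreen luminescence, 60 min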
Mdm2 MdmX PPI – inhibitors of human Mdm2/MdmX interaction; inhibition, % at 8 µM; SaOS-2 split-luciferase Mdm2/MdmX complementation, luminescence; O15151+Q00987; AID 485346; hit rate 3% among 330,000;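 active = inhibition of at least 50% at 8 µM in the primary screen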
CHOP UPR activ – activators of apoptotic arm of unfolded protein response (CHOP); activation, % at 10 µM; hit rate 0.34% among 330,000; AID 449763; CHO-CHOP luciferase reporter, UPR activation, luminescence; percent of tunicamycin response over DMSO baseline;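 active = at 10 µM dose, activation of 40% or more, normalized to positive control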
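assay system = CHO CHOP reporter cells | amount = 500 CHO-CHOP cells per well | buffer or medium = F12 with 10% FBS | incubation = 16-18 h cell attachment, then 6 h compound exposure, 37 °C | detection = luminescence read with Steady-Glo | read-out = percent activation relative to tunicamycin control | controls = tunicamycin high control, DMSO low control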
CSC inhib – blocks cancer stem cells; cancer stem cell-like cells viability, luminescence; hit rate 1.1% among 300,000; inhibition, % at 7.5 µM; AID 2717; in the data active = inhibition above about 75%; inconclusive = no clear call, values can overlap the other calls; tested in HMLE shEcad cells
Beta cell apopt – blocks beta cell apoptosis; INS-1E cytokine-induced death, ATP luminescence, 48 h; percent of positive-control rescue, neutral wells zero; protection from apoptosis, % (test concentration not listed); hit rate 0.8% among 300,000;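 active = Every replicate reaches about 75%, or at least half do and their mean reaches it too, limit read from the data; inconclusive = At least half of replicates reach the limit but their mean does not; inactive = Under half of replicates reach the limit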;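 also: higher means more ATP so stronger rescue from cytokine killing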
CHOP UPR conf – confirmation of apoptotic unfolded protein response (CHOP) activators; shares compounds with CHOP UPR activ; CHO-CHOP cells, CHOP-luciferase reporter luminescence; percent of tunicamycin response, DMSO as zero; activation, % at 10 µM; hit rate 64% among 1,000; in the data active = activation above about 33%
XBP1 UPR conf – adaptive UPR (XBP1) activation, confirmed; shares compounds with XBP1 UPR activ; CHO-XBP1 IRE1-XBP1 luciferase reporter, luminescence; activation, % at 20 µM; hit rate 63% among 1,000; AID 485299;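 active = reporter signal at least 30% of the positive control's activation in two or more of four replicate wells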
Mdm2 MdmX conf – confirmation of human Mdm2/MdmX interaction inhibitors; shares compounds with Mdm2 MdmX PPI; Mdm2-MdmX binding, luminescent assay; inhibition, % at 8 µM; hit rate 55% among 10,000; in the data active = inhibition above about 40%
FLuc counter – inhibits full-length luciferase, flagging false Mdm2/MdmX hits; shares compounds with Mdm2 MdmX PPI; SaOS-2 full-length luciferase counterscreen, luminescence; inhibition, % at 8 µM; hit rate 77% among 6,200; AID 504607;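 active = mean inhibition at 8 µM reaching about 37%, which flags the compound as non-specific, limit read from the data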;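 also: p53-null SaOS-2 cells with luciferase driven by a doxycycline-inducible promoter; compound on cells about two nights before reading with doxycycline added after day one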
A number is an active result.

Screening O=C(Nc1ccccc1-c1ccccc1)c1ccc(=O)[nH]n1 returned XBP1 UPR activ inactive, T cruzi repl inactive, Mdm2 MdmX PPI inactive, CHOP UPR activ inactive and CSC inhib inactive.
Screening CC(Oc1ccccc1Cl)C(=O)Nc1ccc(S(=O)(=O)N2CCCC2)cc1 (stereo not drawn) returned XBP1 UPR activ inactive, T cruzi repl inactive, Mdm2 MdmX PPI inactive, CHOP UPR activ inactive, CSC inhib inactive and Beta cell apopt inactive.
`O=[N+]([O-])c1cc(-c2ncccn2)c([N+](=O)[O-])s1` gave XBP1 UPR activ inactive, T cruzi repl inactive, Mdm2 MdmX PPI 93, CHOP UPR activ 73, CSC inhib inconclusive, Beta cell apopt inactive, CHOP UPR conf 164, Mdm2 MdmX conf 42 and FLuc counter inactive.
CC1=CC(C)(C)Nc2ccc(OC(=O)CN3C(=O)CCC3=O)cc21 was read as XBP1 UPR activ inactive, T cruzi repl 56, Mdm2 MdmX PPI 55, CHOP UPR activ 87, CHOP UPR conf 92 and Mdm2 MdmX conf inactive.
For CCOC(=O)c1c(Nc2ccc(Cl)cc2)sc(/C=C2\C=Nc3ccccc32)c1O the results were XBP1 UPR activ 38, T cruzi repl inactive, Mdm2 MdmX PPI 64, CHOP UPR activ inactive, Beta cell apopt inactive, XBP1 UPR conf inactive and Mdm2 MdmX conf inactive.
For COC(=O)C(CC(C)C)NC(=O)c1ccc(F)cc1 (stereo not drawn) the results were XBP1 UPR activ inactive, T cruzi repl inactive, Mdm2 MdmX PPI inactive, CHOP UPR activ inactive, CSC inhib inactive and Beta cell apopt inactive.
Screening C=CCNC(=S)NNC(=O)c1cccn(Cc2cccc(Cl)c2)c1=O returned XBP1 UPR activ inactive, T cruzi repl inactive, Mdm2 MdmX PPI inactive, CHOP UPR activ inactive, CSC inhib inactive and Beta cell apopt inactive.
O=C(/C=C/c1ccco1)NC(=S)Nc1ccc(O)c(-c2nc3ccccc3s2)c1 was read as XBP1 UPR activ 153, T cruzi repl inactive, Mdm2 MdmX PPI 77, CHOP UPR activ 106, Beta cell apopt inactive, CHOP UPR conf 86, XBP1 UPR conf 287, Mdm2 MdmX conf inactive and FLuc counter 72.
COc1ccc(CNC[C@@H](CCCCN(C)Cc2ccc(OC)cc2)N2C[C@H](c3ccccc3)N(CCc3ccc(Cl)c(Cl)c3)C(=O)C2=O)cc1 was read as XBP1 UPR activ inactive, T cruzi repl inactive, Mdm2 MdmX PPI 99, CHOP UPR activ 134, CSC inhib 107, Beta cell apopt 99, CHOP UPR conf 147, Mdm2 MdmX conf 100 and FLuc counter 53.
Screening CCOC(=O)C1=C(C)Nc2nnnn2C1c1ccc(OC)c(Br)c1 (stereo not drawn) returned XBP1 UPR activ inactive, T cruzi repl inactive, Mdm2 MdmX PPI inactive, CHOP UPR activ inactive, CSC inhib inactive and Beta cell apopt inactive.
For O=C(c1cccc(Cl)c1)C1CCCN(C(=O)c2ccoc2)C1 (stereo not drawn) the results were XBP1 UPR activ inactive, T cruzi repl inactive, Mdm2 MdmX PPI inactive, CHOP UPR activ inactive, CSC inhib inactive and Beta cell apopt inactive.
Cc1ccc(-c2nnn(CC(=O)Nc3ccc(S(=O)(=O)N4CCC(C)CC4)cc3)n2)cc1 was read as XBP1 UPR activ 44, T cruzi repl inactive, Mdm2 MdmX PPI 52, CHOP UPR activ inactive, CSC inhib inactive, Beta cell apopt inactive, XBP1 UPR conf 56 and Mdm2 MdmX conf inactive.
Screening CCOC(=O)C(=Cc1ccc(OCc2ccc([N+](=O)[O-])cc2)c(OC)c1)C(=O)OCC returned XBP1 UPR activ inactive, T cruzi repl inactive, Mdm2 MdmX PPI 99, CHOP UPR activ 219, CSC inhib 116, Beta cell apopt inactive, CHOP UPR conf 247 and Mdm2 MdmX conf inactive.
Screening Cc1cccn2c(=O)c3cc(C(=O)NC4CCCCC4)n(C)c3nc12 returned XBP1 UPR activ inactive, T cruzi repl inactive, Mdm2 MdmX PPI inactive, CHOP UPR activ inactive, CSC inhib inactive and Beta cell apopt inactive.
`CCN(CC)CCN(C(=O)c1ccc2ccccc2c1)c1nc2ccc(F)cc2s1` gave XBP1 UPR activ inactive, T cruzi repl inactive, Mdm2 MdmX PPI inactive, CHOP UPR activ inactive, CSC inhib inactive and Beta cell apopt inactive.
COc1cc(/C=C/C(=O)c2ccc([N+](=O)[O-])o2)ccc1O was read as XBP1 UPR activ inactive, T cruzi repl inconclusive, Mdm2 MdmX PPI 100, CHOP UPR activ 94, CSC inhib inactive, Beta cell apopt 115, CHOP UPR conf inactive, Mdm2 MdmX conf 100 and FLuc counter inactive.
CC(C)C(=O)NNc1ccccc1 was read as XBP1 UPR activ inactive, T cruzi repl inactive, Mdm2 MdmX PPI inactive, CHOP UPR activ inactive, CSC inhib inactive and Beta cell apopt inactive.
Screening N#CCSc1nnc(COc2cccc3ccccc23)n1-c1ccccc1 returned XBP1 UPR activ inactive, T cruzi repl inactive, Mdm2 MdmX PPI inactive, CHOP UPR activ inactive and CSC inhib inactive.
Cc1nnc2ccc(-c3ccc(NS(=O)(=O)c4ccc(F)cc4F)cc3)nn12 was read as XBP1 UPR activ inactive, T cruzi repl inactive, Mdm2 MdmX PPI inactive, CHOP UPR activ inactive, CSC inhib inactive and Beta cell apopt inactive.
For O=C1CN(C(=O)CSc2nnc(C3CC3)n2-c2ccccc2)c2ccccc2N1 the results were XBP1 UPR activ inactive, T cruzi repl inactive, Mdm2 MdmX PPI inactive, CHOP UPR activ inactive, CSC inhib inactive and Beta cell apopt inactive.
N#Cc1cc(-c2ccccc2)cnc1Sc1ccc(Cl)cc1 was read as XBP1 UPR activ inactive, T cruzi repl inactive, Mdm2 MdmX PPI inactive, CHOP UPR activ inactive, CSC inhib inactive and Beta cell apopt inactive.
CCOc1ccc(/C=C/C(O)=C2/C(=O)NC3(C)CC2c2ccccc2O3)cc1OC (stereo not drawn) was read as XBP1 UPR activ 41, T cruzi repl inactive, Mdm2 MdmX PPI 83, CHOP UPR activ 46, CSC inhib inactive, Beta cell apopt inactive, CHOP UPR conf inactive, XBP1 UPR conf 46, Mdm2 MdmX conf 90 and FLuc counter inactive.
`COc1cc(OC)cc(C(=O)Nc2ccccc2-c2nnn(CC(=O)Nc3cc(C)on3)n2)c1` gave XBP1 UPR activ 327, T cruzi repl inactive, Mdm2 MdmX PPI 71, CHOP UPR activ inactive, CSC inhib inactive, Beta cell apopt inactive, XBP1 UPR conf inactive and Mdm2 MdmX conf inactive.
